Key:
[1] = n-Octanol/phosphate buffer partition coefficient, logP of the compound at pH 7.4 incubated for 85 mins by shake-flask method; assay type: physicochemical
Outline: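 Octanol–water partition by shake-flask: n-octanol with 0.15 M phosphate buffer pH 7.4 at 10:1 volumes. Buffer-phase absorbance read before mixing, then shaken 50 min and centrifuged at 2500 rpm for 35 min. Buffer absorbance read again; P = (Ai−Af)/Af × Vw/Vo.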

Hs-578T = test: Antiproliferative activity against human Hs-578T cells assessed as cell growth inhibition at 10 uM incubated for 48 hrs by sulforhodamine B assay relative to control; assay type: functional
Outline: (§1)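 NCI-60 single-dose screen at 10^-5 M. Cells grown in RPMI 1640 with 5% FBS and 2 mM L-glutamine, plated at 5,000–40,000 cells/well, and preincubated 24 h. Drug (DMSO stock) added and incubated 48 h at 37 °C, 5% CO2. Adherent cells fixed with cold TCA, stained with 0.4% SRB in 1% acetic acid, dye solubilized in 10 mM trizma base, A515 read. Percent growth taken against time-zero and untreated control.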

MDA-MB-231 = test: Antiproliferative activity against human MDA-MB-231 cells assessed as cell growth inhibition at 10 uM incubated for 48 hrs by sulforhodamine B assay relative to control; assay type: functional; outline: as §1
MCF7 = test: Antiproliferative activity against human MCF7 cells assessed as cell growth inhibition at 10 uM incubated for 48 hrs by sulforhodamine B assay relative to control; assay type: functional; outline: as §1
PC-3 = test: Antiproliferative activity against human PC-3 cells assessed as cell growth inhibition at 10 uM incubated for 48 hrs by sulforhodamine B assay relative to control; assay type: functional; outline: as §1
UO-31 = test: Antiproliferative activity against human UO-31 cells assessed as cell growth inhibition at 10 uM incubated for 48 hrs by sulforhodamine B assay relative to control; assay type: functional; outline: as §1
SN12C = test: Antiproliferative activity against human SN12C cells assessed as cell growth inhibition at 10 uM incubated for 48 hrs by sulforhodamine B assay relative to control; assay type: functional; outline: as §1
ACHN = test: Antiproliferative activity against human ACHN cells assessed as cell growth inhibition at 10 uM incubated for 48 hrs by sulforhodamine B assay relative to control; assay type: functional
Outline: (§2)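 Single-dose NCI-60 prescreen at 10^-5 M. Cells in RPMI 1640 with 5% FBS and 2 mM L-glutamine, seeded 5,000–40,000 cells/well with 24 h preincubation, then drug exposure for 48 h at 37 °C under 5% CO2. Growth read by SRB staining of TCA-fixed cells at 515 nm against time-zero and untreated controls. Negative growth values denote cell kill.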

A498 = test: Antiproliferative activity against human A498 cells assessed as cell growth inhibition at 10 uM incubated for 48 hrs by sulforhodamine B assay relative to control; assay type: functional; outline: as §2
786-0 = test: Antiproliferative activity against human 786-0 cells assessed as cell growth inhibition at 10 uM incubated for 48 hrs by sulforhodamine B assay relative to control; assay type: functional; outline: as §2
NCI/ADR-RES = test: Antiproliferative activity against human NCI/ADR-RES cells assessed as cell growth inhibition at 10 uM incubated for 48 hrs by sulforhodamine B assay relative to control; assay type: functional; outline: as §1
OVCAR-3 = test: Antiproliferative activity against human OVCAR-3 cells assessed as cell growth inhibition at 10 uM incubated for 48 hrs by sulforhodamine B assay relative to control; assay type: functional; outline: as §1
IGROV-1 = test: Antiproliferative activity against human IGROV-1 cells assessed as cell growth inhibition at 10 uM incubated for 48 hrs by sulforhodamine B assay relative to control; assay type: functional; outline: as §1
SK-MEL-5 = test: Antiproliferative activity against human SK-MEL-5 cells assessed as cell growth inhibition at 10 uM incubated for 48 hrs by sulforhodamine B assay relative to control; assay type: functional; outline: as §1
SK-MEL-2 = test: Antiproliferative activity against human SK-MEL-2 cells assessed as cell growth inhibition at 10 uM incubated for 48 hrs by sulforhodamine B assay relative to control; assay type: functional; outline: as §1
M14 = test: Antiproliferative activity against human M14 cells assessed as cell growth inhibition at 10 uM incubated for 48 hrs by sulforhodamine B assay relative to control; assay type: functional; outline: as §1
LOX IMVI = test: Antiproliferative activity against human LOX IMVI cells assessed as cell growth inhibition at 10 uM incubated for 48 hrs by sulforhodamine B assay relative to control; assay type: functional; outline: as §1
U-251 = test: Antiproliferative activity against human U-251 cells assessed as cell growth inhibition at 10 uM incubated for 48 hrs by sulforhodamine B assay relative to control; assay type: functional; outline: as §1
SF-539 = test: Antiproliferative activity against human SF-539 cells assessed as cell growth inhibition at 10 uM incubated for 48 hrs by sulforhodamine B assay relative to control; assay type: functional; outline: as §1
SF-295 = test: Antiproliferative activity against human SF-295 cells assessed as cell growth inhibition at 10 uM incubated for 48 hrs by sulforhodamine B assay relative to control; assay type: functional; outline: as §1
SF-268 = test: Antiproliferative activity against human SF-268 cells assessed as cell growth inhibition at 10 uM incubated for 48 hrs by sulforhodamine B assay relative to control; assay type: functional; outline: as §1
SW-620 = test: Antiproliferative activity against human SW620 cells assessed as cell growth inhibition at 10 uM incubated for 48 hrs by sulforhodamine B assay relative to control; assay type: functional; outline: as §1
HCT-116 = test: Antiproliferative activity against human HCT-116 cells assessed as cell growth inhibition at 10 uM incubated for 48 hrs by sulforhodamine B assay relative to control; assay type: functional
Outline: (§3)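 NCI-60 one-dose prescreen at 10^-5 M. Cells grown in RPMI 1640 with 5% FBS and 2 mM glutamine, preincubated 24 h, then exposed 48 h at 37 °C. Adherent lines TCA-fixed, SRB-stained, A515 read. Growth percent relative to time-zero and control; negative values mean cell kill.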

NCI-H522 = test: Antiproliferative activity against human NCI-H522 cells assessed as cell growth inhibition at 10 uM incubated for 48 hrs by sulforhodamine B assay relative to control; assay type: functional; outline: as §1
NCI-H23 = test: Antiproliferative activity against human NCI-H23 cells assessed as cell growth inhibition at 10 uM incubated for 48 hrs by sulforhodamine B assay relative to control; assay type: functional; outline: as §1
HOP-92 = test: Antiproliferative activity against human HOP-92 cells assessed as cell growth inhibition at 10 uM incubated for 48 hrs by sulforhodamine B assay relative to control; assay type: functional; outline: as §3
EKVX = test: Antiproliferative activity against human EKVX cells assessed as cell growth inhibition at 10 uM incubated for 48 hrs by sulforhodamine B assay relative to control; assay type: functional; outline: as §3
SR = test: Antiproliferative activity against human SR cells assessed as cell growth inhibition at 10 uM incubated for 48 hrs by sulforhodamine B assay relative to control; assay type: functional; outline: as §1
RPMI-8226 = test: Antiproliferative activity against human RPMI-8226 cells assessed as cell growth inhibition at 10 uM incubated for 48 hrs by sulforhodamine B assay relative to control; assay type: functional; outline: as §1
MOLT-4 = test: Antiproliferative activity against human MOLT-4 cells assessed as cell growth inhibition at 10 uM incubated for 48 hrs by sulforhodamine B assay relative to control; assay type: functional; outline: as §1
CCRF-CEM = test: Antiproliferative activity against human CCRF-CEM cells assessed as cell growth inhibition at 10 uM incubated for 48 hrs by sulforhodamine B assay relative to control; assay type: functional; outline: as §2

Row | logD at 1.417 h [1] | Structure (SMILES) | inhibition at 10 µM (Hs-578T) [%] | inhibition at 10 µM (MDA-MB-231) [%] | inhibition at 10 µM (MCF7) [%] | inhibition at 10 µM (PC-3) [%] | inhibition at 10 µM (UO-31) [%] | inhibition at 10 µM (SN12C) [%] | inhibition at 10 µM (ACHN) [%] | inhibition at 10 µM (786-0) [%] | inhibition at 10 µM (NCI/ADR-RES) [%] | inhibition at 10 µM (OVCAR-3) [%] | inhibition at 10 µM (SK-MEL-5) [%] | inhibition at 10 µM (SK-MEL-2) [%] | inhibition at 10 µM (LOX IMVI) [%] | inhibition at 10 µM (SF-295) [%] | inhibition at 10 µM (SF-268) [%] | inhibition at 10 µM (SW-620) [%] | inhibition at 10 µM (HCT-116) [%] | inhibition at 10 µM (NCI-H522) [%] | inhibition at 10 µM (NCI-H23) [%] | also measured
1 | 1.73 | Brc1ccc(-c2cn3ccnc3c(-c3ccc4ncn(C5CCCCC5)c4c3)n2)cc1 | 24.5 | 22.8 | 46.4 | 42.4 | 42.9 | 18.4 | 21.4 | 18 | 30.5 | 26.3 | 23.6 | 24.1 | 30.7 | 41.3 | 15.5 | 21.9 | 31.2 | 35.5 | 8.38 | inhibition at 10 µM (A498): 20.7%; inhibition at 10 µM (IGROV-1): 9.4%; inhibition at 10 µM (M14): 26.9%; inhibition at 10 µM (U-251): 23.7%; inhibition at 10 µM (SF-539): 24.4%; inhibition at 10 µM (HOP-92): 34.1%; inhibition at 10 µM (EKVX): 16.2%; inhibition at 10 µM (SR): 60.6%; inhibition at 10 µM (RPMI-8226): 32%; inhibition at 10 µM (MOLT-4): 20.4%
2 | 1.51 | Clc1ccc(-c2cn3ccnc3c(-c3ccc4ncn(C5CCCCC5)c4c3)n2)cc1 | 6.35 | 15.3 | 21.8 | 24.6 | 36.1 | 13.5 | 5.45 | 12.1 | 11.1 | 10.8 | 12.4 | 10.9 | 14.8 | 14.5 | 4.83 | 14 | 7.34 | 19.8 | 4.11 | inhibition at 10 µM (IGROV-1): 7.84%; inhibition at 10 µM (M14): 10%; inhibition at 10 µM (U-251): 11.3%; inhibition at 10 µM (SF-539): 6.3%; inhibition at 10 µM (HOP-92): 30.5%; inhibition at 10 µM (EKVX): 13.1%; inhibition at 10 µM (SR): 18.5%; inhibition at 10 µM (RPMI-8226): 19%; inhibition at 10 µM (MOLT-4): 8.87%; inhibition at 10 µM (CCRF-CEM): 11.4%
3 | 1.44 | c1ccc2c(-c3cn4ccnc4c(-c4ccc5ncn(C6CCCCC6)c5c4)n3)cccc2c1 | 3.62 | 20.8 | 13 | 36.5 | 23 | 11.7 | 6.49 | 6.33 | 4.43 | 2.38 | 4.06 | 2.3 | 7.43 | 6.34 | 7.84 | 5.34 | 17.9 | 19.3 | 4.32 | inhibition at 10 µM (A498): 14%; inhibition at 10 µM (EKVX): 13.2%; inhibition at 10 µM (SR): 6.92%; inhibition at 10 µM (RPMI-8226): 22.9%; inhibition at 10 µM (MOLT-4): 44.7%; inhibition at 10 µM (CCRF-CEM): 17.5%
